How the values were obtained:
Type in all cases: ADME
[1] = biological target: T1, Cytochrome P450 3A4 (Homo sapiens, UniProt P08684); test: Binding affinity to C-terminal four-histidine tagged human CYP3A4delta3 to 24 residues expressed in Escherichia coli assessed as change in melting temperature at 10 uM by spectrophotometric method
[2] = biological target: T1, Cytochrome P450 3A4; test: Binding affinity to C-terminal four-histidine tagged human CYP3A4delta3 to 24 residues expressed in Escherichia coli assessed as rate constant for first phase
In short: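 Stopped-flow mixing of 2 μM CYP3A4 with varied ligand concentrations, room temperature, 50 mM phosphate pH 7.4. Absorbance followed at 409–411 or 427–428 nm depending on ligand. Fast-phase rate constant taken at saturating ligand concentration.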

[3] = biological target: T1, Cytochrome P450 3A4; test: Inhibition of C-terminal four-histidine tagged human CYP3A4delta3 to 24 residues expressed in Escherichia coli assessed as 7-benzyloxy-4-(trifluoromethyl)coumarin O-debenzylation pretreated 2 mins followed by NADPH addition by fluorometric method in presence of rat cytochrome P450 reductase
In short: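 Reconstituted system at room temperature in 100 mM phosphate pH 7.4 with catalase and superoxide dismutase (2 units/mL each). 1 μM CYP3A4 and 1 μM rat CPR preincubated 1 h at room temperature, then diluted 20-fold in assay buffer just before measurement. BFC (50 μM) and varying compound concentrations added 2 min before starting with 100 μM NADPH. O-debenzylation read fluorometrically; IC50 = half-maximal inactivation.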

[4] = biological target: T1, Cytochrome P450 3A4; test: Binding affinity to C-terminal four-histidine tagged human CYP3A4delta3 to 24 residues expressed in Escherichia coli assessed as spectral dissociation constant by spectrophotometric method
In short: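 Equilibrium titration of CYP3A4 in 50 mM phosphate pH 7.4 with 20% glycerol and 1 mM DTT. Ligand added in small aliquots from DMSO stock, final DMSO <2%. Absorbance spectra recorded. Ks obtained from one- or two-site saturation fit of absorbance change versus ligand concentration.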

T1 sequence (P08684 whole entry, the tested form may be a part): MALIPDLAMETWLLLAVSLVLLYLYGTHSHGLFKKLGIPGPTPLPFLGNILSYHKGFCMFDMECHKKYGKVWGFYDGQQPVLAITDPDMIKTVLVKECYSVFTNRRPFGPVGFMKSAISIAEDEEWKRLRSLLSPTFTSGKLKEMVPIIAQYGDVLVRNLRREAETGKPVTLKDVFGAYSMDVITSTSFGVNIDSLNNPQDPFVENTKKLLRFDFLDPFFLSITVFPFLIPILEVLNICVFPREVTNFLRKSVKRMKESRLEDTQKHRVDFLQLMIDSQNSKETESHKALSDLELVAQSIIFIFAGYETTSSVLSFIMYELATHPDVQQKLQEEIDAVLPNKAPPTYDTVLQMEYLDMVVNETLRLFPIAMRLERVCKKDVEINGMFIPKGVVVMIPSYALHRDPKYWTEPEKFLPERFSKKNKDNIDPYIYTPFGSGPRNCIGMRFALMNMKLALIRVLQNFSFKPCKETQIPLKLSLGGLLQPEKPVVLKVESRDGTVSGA

| deltaTm [1] [°C] | K [2] [s⁻¹] | IC50 [3] [µM] | Kd [4] [µM] | Compound |
| --- | --- | --- | --- | --- |
| -0.2 | 20 | 75 | – | CC(C)(C)OC(=O)NCCCCCC(=O)NCc1cccnc1 |
| 0.2 | 8 | 0.21 | 0.5 | CC(C)(C)OC(=O)N[C@H](CSCCC(=O)NCc1cccnc1)Cc1c[nH]c2ccccc12 |
| -2 | 4 | 30 | 10 | CC(C)(C)OC(=O)N[C@H](CSCCC(=O)NCc1cccnc1)CC1CCCCC1 |
| -0.2 | 0.8 | 1000 | 10 | NCCCCCC(=O)NCc1cccnc1 |
| -1 | 1.7 | 0.52 | 0.9 | CC(C)(C)OC(=O)N[C@H](CSCCC(=O)NCc1cccnc1)Cc1ccccc1 |

| Compound | deltaTm [1] [°C] | K [2] [s⁻¹] | IC50 [3] [µM] | Kd [4] [µM] |
| --- | --- | --- | --- | --- |
| c1ccncc1 [PYRIDINE] | 0 | 0.5 | – | – |
| NCCc1cccnc1 | -0.1 | 0.6 | 5000 | 2500 |

Reference: ChEMBL document CHEMBL3813601, “Structure-Based Inhibitor Design for Evaluation of a CYP3A4 Pharmacophore Model” (J Med Chem, 2016)
